Screening results: PubChem, several laboratories
Most compounds without a hit are left out; they make up all but 2.9% or so of the library.
RanGTP-Impb inh = disruptors of Ran-importin-beta complex formation – biochemical, FRET, CFP-Ran, YFP-importin-beta, homogeneous, primary screen. inhibition, % (no concentration beside the values). AID 2216. cell-free CFP-Ran/YFP-importin-beta FRET ratio. actives 1.1% (n = 300,000);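 active = more than half of the replicate wells show a fall in the fluorescence ratio signal beyond about 16%, limit read from the data, passing the limit was not always enough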;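 also: 0% = DMSO wells and 100% = Ran loaded with GDP instead of GTP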
Runt-CBFb FRET = blocks binding of human RUNX1 Runt domain to CBFb; Cerulean-Runt/Venus-CBFb FRET ratio 530/480, 1 h; inhibition, % at 20 µM; actives 0.46% (n = 220,000); AID 1496;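 active = inhibition over about 50% at 20 µM in the single-dose screen, limit read from the data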;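 also: 0% = DMSO wells and 100% = excess unlabeled CBFb competitor control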
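Doses: 20 µM compound in 1% DMSO | Material: Cerulean-labeled Runt domain protein | Amount: Each fluorescent fusion protein 100 nM | Schedule: Two 1 h room-temperature incubations shielded from light | Measured by: FRET fluorescence | Evaluation: Loss of energy transfer signal | Controls: Unlabeled CBFb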
Wee1 degr inh = inhibitors of human Wee1 degradation; P30291; HeLa Luc-Wee1K328M stability, luciferase luminescence; 100% = proteasome inhibitor MG132 effect; reporter increase, % at 5 µM; actives 1.2% (n = 220,000);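 active = activation above the mean of all tested compounds plus 3 SD, set per screening run, cut at about 8.8% in these data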;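 also: cells exposed to compound for 20 h before luminescence read; 0% = DMSO alone and 100% = MG132 at 30 µM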
Target sequence (P30291 whole entry K328M): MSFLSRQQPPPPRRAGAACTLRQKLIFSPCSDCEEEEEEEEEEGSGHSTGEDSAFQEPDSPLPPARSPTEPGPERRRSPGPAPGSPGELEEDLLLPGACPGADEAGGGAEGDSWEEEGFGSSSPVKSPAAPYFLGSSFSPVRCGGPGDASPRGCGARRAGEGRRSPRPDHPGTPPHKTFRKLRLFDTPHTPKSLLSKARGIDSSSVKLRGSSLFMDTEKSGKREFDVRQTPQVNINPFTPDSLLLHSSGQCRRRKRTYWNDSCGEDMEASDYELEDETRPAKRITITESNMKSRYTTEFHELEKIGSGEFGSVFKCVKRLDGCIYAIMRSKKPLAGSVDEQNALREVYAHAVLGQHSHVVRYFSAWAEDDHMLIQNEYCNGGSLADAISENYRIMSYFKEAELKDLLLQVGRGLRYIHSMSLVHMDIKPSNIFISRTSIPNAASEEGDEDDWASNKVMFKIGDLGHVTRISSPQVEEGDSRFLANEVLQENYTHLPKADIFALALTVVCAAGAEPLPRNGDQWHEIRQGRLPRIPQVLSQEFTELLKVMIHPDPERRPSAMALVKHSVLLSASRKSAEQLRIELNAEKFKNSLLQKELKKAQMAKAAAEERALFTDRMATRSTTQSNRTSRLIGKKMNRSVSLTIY
AI-2 QS mod = Vibrio harveyi AI-2 quorum sensing modulation. actives 0.4% (n = 300,000). activity change, % at 7.5 µM. Vibrio harveyi JMH597 AI-2 luminescence/OD600 ratio, 9 h; hits give low values; strain lacks LuxN and CqsS sensors; 0 = neutral-control median; in the data active = activity change below about -75%, passing the limit was not always enough;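 also: luminescence divided by OD600 gain over 9 h not by final OD600 alone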
Runt-SMMHC FRET = blocks binding of human RUNX1 Runt domain to CBFb-SMMHC. Cerulean-Runt/Venus-CBFb-SMMHC FRET ratio 530/480, 1 h. actives 0.74% (n = 220,000). inhibition, % at 20 µM;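 active = mean inhibition across duplicate retests at 20 µM reaching about 50%, limit read from the data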;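 also: 0% = DMSO wells and 100% = wells with excess untagged CBFb-SMMHC; inhibitors lower the FRET ratio by blocking Runt binding to CBFb-SMMHC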
proKLK7 act = activates the human kallikrein-7 zymogen; P49862; purified proKLK7, EDANS-DABCYL substrate fluorescence; 100% is mature enzyme control, 0% vehicle; activation, % at 7 µM; actives 0.9% (n = 370,000); AID 652039;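 active = activation above the mean of all tested compounds plus 3 SD, computed per campaign excluding outliers beyond control limits, cut at about 13% in these data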
proKLK7 act conf = confirmation of human kallikrein-7 zymogen activators; shares compounds with proKLK7 act; purified proKLK7, EDANS-DABCYL substrate fluorescence; scaled: vehicle 0, mature enzyme 100; AID 686949; activation, % at 7 µM; actives 68% (n = 3,200);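 active = activation, as change over the incubation, above the mean of all tested compounds plus 3 SD, cut at about 13% in these data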
EDANS-DABCYL int = optically interferes with EDANS-DABCYL signal, flagging KLK7 hits. actives 80% (n = 3,200). AID 686952. activation, % at 7 µM. EDANS-DABCYL substrate fluorescence interference, no enzyme, 4 h; solvent 0%, active enzyme control 100%. shares compounds with proKLK7 act;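 active = activation above the all-compound mean plus 3 SD, ignoring values outside control-based bounds, cut at about 4.8% in these data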;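 also: value is the 4 h activation minus the activation read at time zero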
K7 EDANS ctr = EDANS fluorescence interference in dose response, no enzyme; EC50, µM; actives 20% (n = 250); AID 720493; EDANS-DABCYL peptide fluorescence interference; shares compounds with proKLK7 act;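 active = compounds that raise the fluorescence signal in this interference counterscreen, with EC50 at or below 10 µM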;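 also: intact quenched peptide substrate alone read at 355 nm excitation and 520 nm emission; signal is fluorescence gain from T0 to T4 after four hours at room temperature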
* = called active by the depositor.

What do the screens show for `CCN(Cc1nc2cc(Cl)ccc2c(=O)[nH]1)C(=O)c1cccc(OCc2c(C)noc2C)c1`?
proKLK7 act: 0

How did CCOC1=C2[C@@H](CN(S(=O)(=O)c3ccc(C)cc3)[C@H]2c2ccc(Cl)cc2)[C@H]2C(=O)N(c3ccccc3)C(=O)[C@H]2C1 do in these assays?
proKLK7 act: 0

Results for Cc1cc(Nc2ccccc2)n(CCO)n1 ?
RanGTP-Impb inh: -4; Runt-CBFb FRET: -1; Wee1 degr inh: 0; AI-2 QS mod: 20; Runt-SMMHC FRET: -1; proKLK7 act: 0

Results for Cc1cc(C)c(C#N)c(SCC(=O)OC2CCCCC2)n1 ?
RanGTP-Impb inh: -1; Runt-CBFb FRET: 0; Wee1 degr inh: -1; AI-2 QS mod: 33; Runt-SMMHC FRET: 3; proKLK7 act: 3

Results for Cc1cc(C)cc(Oc2coc3c(CN(C)C)c(O)ccc3c2=O)c1 ?
RanGTP-Impb inh: 0; AI-2 QS mod: -3; proKLK7 act: 71*; proKLK7 act conf: 69*; EDANS-DABCYL int: 80*

What do the screens show for `CCOC(=O)c1cc(C(=O)OCC)c2ccccn2c1=O`?
RanGTP-Impb inh: 66*; Runt-CBFb FRET: 97*; Wee1 degr inh: -2; AI-2 QS mod: 15; Runt-SMMHC FRET: 60*; proKLK7 act: 55*; proKLK7 act conf: 57*; EDANS-DABCYL int: 68*

Results for COc1ccc(-c2ccc3c(n2)CCCN3Cc2ccccc2C(F)(F)F)cc1 ?
proKLK7 act: 18*; proKLK7 act conf: 15*; EDANS-DABCYL int: 13*; K7 EDANS ctr: inactive

Results for Cc1cccc(NC(=O)CN(CCc2ccccc2)S(C)(=O)=O)c1 ?
RanGTP-Impb inh: -5; AI-2 QS mod: 19; proKLK7 act: 0

Results for CCOC(=O)c1cnc(-c2ccccc2)nc1C(F)(F)F ?
RanGTP-Impb inh: 2; Runt-CBFb FRET: -2; Wee1 degr inh: 2; AI-2 QS mod: 6; Runt-SMMHC FRET: 3; proKLK7 act: 0

Results for O=C(NCCCN1CCOCC1)c1cc2c(s1)CCCC2 ?
RanGTP-Impb inh: 4; Runt-CBFb FRET: 1; Wee1 degr inh: -2; AI-2 QS mod: 15; Runt-SMMHC FRET: 1; proKLK7 act: 0

Results for CCOC(=O)c1cnc[nH]c1=O ?
proKLK7 act: -1

Results for CNC(=O)c1ccc(-c2ccc(OC)cc2)s1 ?
RanGTP-Impb inh: 0; Runt-CBFb FRET: -1; Wee1 degr inh: 3; AI-2 QS mod: 4; Runt-SMMHC FRET: 2; proKLK7 act: 50*; proKLK7 act conf: 56*; EDANS-DABCYL int: 66*

What do the screens show for `O=C(COC(=O)c1cc(Br)ccc1O)NNC(=O)c1ccc(Cl)cc1`?
RanGTP-Impb inh: 2; AI-2 QS mod: 21; proKLK7 act: 17*; proKLK7 act conf: 20*; EDANS-DABCYL int: 19*

What do the screens show for `COc1cccc(Oc2c(C)oc3c(CN4CCCCC4)c(O)ccc3c2=O)c1`?
RanGTP-Impb inh: 1; Runt-CBFb FRET: -1; Wee1 degr inh: 5; AI-2 QS mod: 7; Runt-SMMHC FRET: 4; proKLK7 act: 61*; proKLK7 act conf: 61*; EDANS-DABCYL int: 71*

Results for COc1ccc(S(=O)(=O)N2CCCCCC2)cc1NC(=O)CN1C(=O)NC(C)(c2ccc(C)cc2)C1=O (configuration not stated) ?
RanGTP-Impb inh: -1; AI-2 QS mod: 5; proKLK7 act: 0

How did Cc1ccc(C)c(OCC(=O)N/N=C/c2ccsc2)c1 do in these assays?
RanGTP-Impb inh: inconclusive; Runt-CBFb FRET: -3; Wee1 degr inh: -2; AI-2 QS mod: -17; Runt-SMMHC FRET: -5; proKLK7 act: 0

What do the screens show for `Cc1ccc(-c2cc(C(=O)O)c3cc(Br)ccc3n2)s1`?
RanGTP-Impb inh: 8; AI-2 QS mod: -2; proKLK7 act: 14*; proKLK7 act conf: 22*; EDANS-DABCYL int: 26*

How did COc1ccc(S(=O)(=O)Nc2ccc3c(c2)C(=O)N([C@@H](C)CO)C[C@H](C)[C@H](CN(C)S(=O)(=O)c2ccc(F)cc2)O3)cc1 do in these assays?
proKLK7 act: -1

How did COc1ccc(C(=O)N2CCC(C)(C(=O)NS(=O)(=O)C3CC3)C2)cc1F (configuration not stated) do in these assays?
proKLK7 act: 1

Results for COc1cc(NC(=O)c2ccccc2)c(OC)cc1NC(=O)CN1C(=O)NC2(CCCCC2C)C1=O (configuration not stated) ?
proKLK7 act: 1

How did Cc1ccc2nc(-c3ccc(NC(=O)Cc4cccs4)cc3)[nH]c2c1 do in these assays?
RanGTP-Impb inh: 1; Wee1 degr inh: 10*; AI-2 QS mod: -36; Runt-SMMHC FRET: -4; proKLK7 act: 52*; proKLK7 act conf: 8; EDANS-DABCYL int: 3

Results for c1ccc2nc3c(nc2c1)OCC1CCCCN31 (configuration not stated) ?
RanGTP-Impb inh: 2; AI-2 QS mod: 17; proKLK7 act: 16*; proKLK7 act conf: 18*; EDANS-DABCYL int: 28*

How did CONC(=O)c1ccc(-c2cccc3nccn23)cc1 do in these assays?
proKLK7 act: 13*; proKLK7 act conf: 6; EDANS-DABCYL int: 12*

Results for CC(NC(=O)COC(=O)C1CCN(c2ccc(C(F)(F)F)cn2)CC1)c1ccc(F)cc1 (configuration not stated) ?
proKLK7 act: 0
